{
  "source": "ChEMBL document CHEMBL1152867",
  "about": "“Targeting QseC signaling and virulence for antibiotic development” (Science, 2008)",
  "tested_on": "Escherichia coli",
  "test": "Inhibition of [3H]norepinephrine binding to Escherichia coli Qsec by liposome-based scintillation counting assay",
  "method_in_brief": "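Liposomes reconstituted with QseC were loaded with tritiated norepinephrine (5 μM) by freeze-thaw in liquid N2 and held 10 min at room temperature, so unbound signal could diffuse out. They were pelleted at 12,000g for 5 min and counted for tritium. Counts were normalized to liposomes loaded with 5 μM tyrosine. Compound was tested at 5 pM and 5 fM.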",
  "note": "Active and inactive are the calls of the source. The rule behind the calls is not given here.",
  "data": [
    {"smiles": "Cc1ccc(N(CC2=NCCN2)c2cccc(O)c2)cc1", "values": [
      {"measurement": "Activity", "value": "Active"}
    ]},
    {"smiles": "CC(C)NCC(O)COc1cccc2ccccc12", "note": "(configuration not stated)", "values": [
      {"measurement": "Activity", "value": "inactive"}
    ]}
  ]
}
